ChEMBL document CHEMBL4024784, “Structure-Based Design, Synthesis, and In Vivo Antinociceptive Effects of Selective A1 Adenosine Receptor Agonists” (J Med Chem, 2018)
Active and inactive are the calls of the source. The rule behind the calls is not given here.

Columns and labels:
[1] = biological target: Adenosine receptors; A1 & A3 (Homo sapiens) (UniProt P30542+P0DMS8); test: Selectivity ratio of Ki for recombinant human adenosine A3 receptor to Ki for recombinant human adenosine A1 receptor
Procedure, shortened: (§1)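 Ratios computed from Ki values obtained by competition binding in human receptor-transfected CHO membranes: [3H]CCPA 1 nM (A1), [3H]NECA 10 nM (A2A), [3H]HEMADO 1 nM (A3).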

[2] = biological target: T1, Adenosine receptor A3 (Homo sapiens, UniProt P0DMS8); test: Displacement of [3H]HEMADO from recombinant human adenosine A3 receptor expressed in CHO cell membranes after 3 hrs
T1 sequence (P0DMS8 whole entry): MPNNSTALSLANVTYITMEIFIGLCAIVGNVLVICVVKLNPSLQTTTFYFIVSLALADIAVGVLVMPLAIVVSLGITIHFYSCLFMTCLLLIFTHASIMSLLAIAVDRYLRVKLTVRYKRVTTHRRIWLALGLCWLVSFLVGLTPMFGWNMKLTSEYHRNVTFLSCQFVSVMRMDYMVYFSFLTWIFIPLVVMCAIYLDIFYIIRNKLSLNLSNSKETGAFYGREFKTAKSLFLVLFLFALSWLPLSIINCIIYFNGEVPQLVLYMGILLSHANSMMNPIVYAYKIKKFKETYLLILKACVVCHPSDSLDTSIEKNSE
Procedure, shortened: (§2)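 Competition binding on CHO membranes stably expressing the human subtype (two-step 1,000 x g then 100,000 x g centrifugation, stored -80°C). Radioligands: 1 nM [3H]CCPA (A1), 10 nM [3H]NECA (A2A), 1 nM [3H]HEMADO (A3). Nonspecific binding: 1 mM theophylline (A1) or 100 µM R-PIA (A2A, A3). Ki from competition curves; geometric means with 95% CI, duplicates, n ≥ 3.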

[3] = biological target: T2, Adenosine receptor A2b (Homo sapiens, UniProt P29275); test: Agonist activity at recombinant human adenosine A2B receptor expressed in CHO cell membranes assessed as stimulation of adenylyl cyclase activity in presence of […]; assay type: functional, cell-based
T2 sequence (P29275 whole entry): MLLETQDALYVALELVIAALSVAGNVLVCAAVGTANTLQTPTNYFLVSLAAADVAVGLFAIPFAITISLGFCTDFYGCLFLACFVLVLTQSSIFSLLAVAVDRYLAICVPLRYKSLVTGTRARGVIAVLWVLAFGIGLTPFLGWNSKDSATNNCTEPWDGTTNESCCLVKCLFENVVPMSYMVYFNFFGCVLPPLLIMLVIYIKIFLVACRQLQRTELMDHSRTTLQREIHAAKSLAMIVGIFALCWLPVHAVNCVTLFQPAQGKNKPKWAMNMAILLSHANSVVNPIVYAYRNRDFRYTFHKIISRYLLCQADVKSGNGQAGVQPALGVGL
Procedure, shortened: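 A2B potency from stimulation of adenylyl cyclase in crude CHO membranes (single high-speed centrifugation, resuspended in 50 mM Tris/HCl pH 7.4, used immediately); EC50 derived. Where only partial agonism was seen, efficacy was compared to 100 µM NECA as full agonist. Geometric means, 95% CI, duplicates, n ≥ 3.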

[4] = biological target: Adenosine receptor A2a (Homo sapiens, UniProt P29274); test: Displacement of [3H]NECA from recombinant human adenosine A2A receptor expressed in CHO cell membranes after 3 hrs; procedure, shortened: as §2
[5] = biological target: T3, Adenosine receptor A1 (Homo sapiens, UniProt P30542); test: Displacement of [3H]CCPA from recombinant human adenosine A1 receptor expressed in CHO cell membranes after 3 hrs; procedure, shortened: as §2
T3 sequence (P30542 whole entry): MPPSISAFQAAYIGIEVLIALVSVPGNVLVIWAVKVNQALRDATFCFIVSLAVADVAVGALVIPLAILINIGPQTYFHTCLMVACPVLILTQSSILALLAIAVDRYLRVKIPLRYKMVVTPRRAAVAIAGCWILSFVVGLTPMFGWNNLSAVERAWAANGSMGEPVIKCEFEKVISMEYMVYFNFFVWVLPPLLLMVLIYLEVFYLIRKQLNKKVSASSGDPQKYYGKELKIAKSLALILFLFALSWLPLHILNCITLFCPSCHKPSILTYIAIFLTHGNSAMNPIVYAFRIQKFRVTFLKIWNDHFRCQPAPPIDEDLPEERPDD

[6] = organism: Homo sapiens; test: Selectivity ratio of Ki for recombinant human adenosine A2A receptor to Ki for recombinant human adenosine A1 receptor; procedure, shortened: as §1
[7] = biological target: T3, Adenosine receptor A1; test: Agonist activity at recombinant human adenosine A1 receptor expressed in CHO cell membranes assessed as inhibition of forskolin-stimulated adenylyl cyclase activity in presence of […]
[8] = biological target: T4, Adenosine receptor A1 (Homo sapiens) (UniProt P30542); test: Agonist activity at recombinant human adenosine A1 receptor expressed in CHO cell membranes assessed as inhibition of forskolin-stimulated adenylyl cyclase activity in presence of […] relative to CCPA
T4 sequence (whole entry): T3 sequence (P30542 whole entry)

[9] = biological target: T1, Adenosine receptor A3; test: Antagonist activity at recombinant human adenosine A3 receptor expressed in CHO cell membranes assessed as inhibition of forskolin-stimulated adenylyl cyclase in presence of […]; assay type: functional, cell-based
Procedure, shortened: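 hA3-CHO membranes (one high-speed spin, 50 mM Tris/HCl pH 7.4, used fresh) tested for reversal of NECA-induced inhibition of forskolin-stimulated adenylyl cyclase. NECA served as reference agonist. Points in duplicate, at least 3 independent experiments.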

[10] = test system: Mus musculus; test: Antinociceptive activity in ip dosed C57BL/6 mouse assessed as reduction in prolonged phase of tonic pain administered 10 mins prior to formalin challenge measured after 60 mins; assay type: functional, organism-based
Procedure, shortened: (§3)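 Adult male C57BL/6 mice (25-30 g), acclimatized 30 min in test chamber. Compound or vehicle (10% DMSO in 0.9% NaCl) given i.p. 10 min before 30 µL 1.25% formalin s.c. into dorsal hind paw; DPCPX 1 mg/kg i.p. where co-given. Blinded observers recorded paw lifting/licking time every 5 min for 60 min; early phase 0-7 min, late phase 15-60 min. 8-10 mice/group, mean ± SEM.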

[11] = test system: Mus musculus; test: Antinociceptive activity in C57BL/6 mouse assessed as reduction in prolonged phase of tonic pain at 2 mg/kg, ip administered 10 mins prior to formalin challenge measured after 60 mins in presence of A1AR antagonist DPCPX; assay type: functional, organism-based; procedure, shortened: as §3
[12] = test system: Mus musculus; test: Antinociceptive activity in C57BL/6 mouse assessed as reduction in early phase of tonic pain at 4 mg/kg, ip administered 10 mins prior to formalin challenge measured after 7 mins; assay type: functional, organism-based; procedure, shortened: as §3
[13] = test system: Mus musculus; test: Antinociceptive activity in C57BL/6 mouse assessed as reduction in prolonged phase of tonic pain at 4 mg/kg, ip administered 10 mins prior to formalin challenge measured after 60 mins; assay type: functional, organism-based; procedure, shortened: as §3
[14] = test system: Mus musculus; test: Antinociceptive activity in C57BL/6 mouse assessed as reduction in prolonged phase of tonic pain at 4 mg/kg, ip administered 10 mins prior to formalin challenge measured after 60 mins in presence of A1AR antagonist DPCPX; assay type: functional, organism-based; procedure, shortened: as §3
[15] = test system: Mus musculus; test: Antinociceptive activity in C57BL/6 mouse assessed as reduction in early phase of tonic pain at 2 mg/kg, ip administered 10 mins prior to formalin challenge measured after 7 mins; assay type: functional, organism-based; procedure, shortened: as §3
[16] = test system: Mus musculus; test: Antinociceptive activity in C57BL/6 mouse assessed as reduction in early phase of tonic pain at 4 mg/kg, ip administered 10 mins prior to formalin challenge measured after 7 mins in presence of A1AR antagonist DPCPX; assay type: functional, organism-based; procedure, shortened: as §3

Adenosine receptor A2a, sequence (P29274 whole entry): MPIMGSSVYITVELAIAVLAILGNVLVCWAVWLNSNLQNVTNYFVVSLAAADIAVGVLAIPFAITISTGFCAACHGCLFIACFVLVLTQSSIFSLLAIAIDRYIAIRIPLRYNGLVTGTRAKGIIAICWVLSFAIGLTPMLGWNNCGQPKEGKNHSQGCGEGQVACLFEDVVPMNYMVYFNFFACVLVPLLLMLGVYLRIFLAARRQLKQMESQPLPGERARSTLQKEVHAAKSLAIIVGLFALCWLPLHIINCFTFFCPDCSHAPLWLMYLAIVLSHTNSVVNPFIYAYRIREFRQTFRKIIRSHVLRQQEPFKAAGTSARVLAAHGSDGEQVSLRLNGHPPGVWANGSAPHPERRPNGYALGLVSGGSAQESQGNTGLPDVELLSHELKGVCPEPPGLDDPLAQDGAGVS

| SMILES | Ratio Ki [1] | Ki [2] | EC50 [3] | Ki [4] | Ki [5] | Ratio Ki [6] | EC50 [7] | Efficacy [8] | IC50 [9] | Activity [10] | Activity [11] | Activity [12] | Activity [13] | Activity [14] | Activity [15] | Activity [16] |
| --- | --- | --- | --- | --- | --- | --- | --- | --- | --- | --- | --- | --- | --- | --- | --- | --- |
| Cc1cc(C)n(C[C@H]2O[C@@H](n3cnc4c(Nc5ccc(Cl)cc5F)ncnc43)[C@H](O)[C@@H]2O)n1 | 17 | 2730 nM | > 60000 nM | 6830 nM | 158 nM | 43 |  |  |  |  |  |  |  |  |  |  |
| O[C@@H]1[C@H](O)[C@@H](CCl)O[C@H]1n1cnc2c(Nc3ccc(Cl)cc3F)nc(Cl)nc21 | 21 | 232 nM | > 60000 nM | 1960 nM | 11.2 nM | 175 |  |  |  |  |  |  |  |  |  |  |
| Cc1cc(C)n(C[C@H]2O[C@@H](n3cnc4c(NC5CCCC5)nc(Cl)nc43)[C@H](O)[C@@H]2O)n1 | 18 | 343 nM | > 30000 nM | 10200 nM | 18.6 nM | 548 | 541 nM | > 90% | 1910 nM |  |  |  |  |  |  |  |
| Cc1cc(C)n(C[C@H]2O[C@@H](n3cnc4c(NC5CCCC5)ncnc43)[C@H](O)[C@@H]2O)n1 | 49 | 5640 nM | > 60000 nM | 14500 nM | 115 nM | 126 |  |  |  |  |  |  |  |  |  |  |
| Cc1cc(C)n(C[C@H]2O[C@@H](n3cnc4c(Nc5ccc(Cl)cc5F)nc(Cl)nc43)[C@H](O)[C@@H]2O)n1 | 1 | 139 nM | > 60000 nM | > 100000 nM | 139 nM | > 719 | 5570 nM | > 90% | 701 nM |  |  |  |  |  |  |  |
| O[C@@H]1[C@H](O)[C@@H](CCl)O[C@H]1n1cnc2c(N[C@@H]3CCOC3)nc(Cl)nc21 | 314 | 1100 nM | 20000 nM | 8680 nM | 3.5 nM | 2480 | 54.2 nM | > 90% |  | Dose-dependent effect | inactive |  |  |  |  |  |

Continued by falling Ki [2], values first:

| Ratio Ki [1] | Ki [2] | EC50 [3] | Ki [4] | Ki [5] | Ratio Ki [6] | EC50 [7] | Efficacy [8] | IC50 [9] | SMILES | Activity [10] | Activity [11] | Activity [12] | Activity [13] | Activity [14] | Activity [15] | Activity [16] |
| --- | --- | --- | --- | --- | --- | --- | --- | --- | --- | --- | --- | --- | --- | --- | --- | --- |
| 213 | 5450 nM | > 30000 nM | 19600 nM | 25.6 nM | 765 |  |  |  | Cc1cc(C)n(C[C@H]2O[C@@H](n3cnc4c(NC5CC6CCC5C6)ncnc43)[C@H](O)[C@@H]2O)n1 (mixture of isomers) |  |  |  |  |  |  |  |
| 11 | 5280 nM | > 60000 nM | 28600 nM | 491 nM | 58 |  |  |  | Cc1cc(C)n(C[C@H]2O[C@@H](n3cnc4c(N[C@@H]5CCOC5)ncnc43)[C@H](O)[C@@H]2O)n1 |  |  |  |  |  |  |  |
| 333 | 1450 nM | > 30000 nM | 9430 nM | 4.35 nM | 2170 | 134 nM | > 90% |  | Cc1cc(C)n(C[C@H]2O[C@@H](n3cnc4c(NC5CC6CCC5C6)nc(Cl)nc43)[C@H](O)[C@@H]2O)n1 (mixture of isomers) | Dose-dependent effect |  |  |  |  |  |  |
| 635 | 1200 nM | 12800 nM | 10400 nM | 1.89 nM | 5500 | 140 nM | > 90% |  | O[C@@H]1[C@H](O)[C@@H](CCl)O[C@H]1n1cnc2c(N[C@@H]3CCOC3)ncnc21 |  |  | Active | Active | inactive | Active | inactive |
| 2.3 | 996 nM | > 60000 nM | 11900 nM | 438 nM | 27 |  |  |  | Cc1cc(C)n(C[C@H]2O[C@@H](n3cnc4c(N[C@@H]5CCOC5)nc(Cl)nc43)[C@H](O)[C@@H]2O)n1 |  |  |  |  |  |  |  |
| 73 | 136 nM | 3740 nM | 1360 nM | 1.87 nM | 727 | 56 nM | > 90% | 4140 nM | O[C@@H]1[C@H](O)[C@@H](CCl)O[C@H]1n1cnc2c(Nc3ccc(Cl)cc3F)ncnc21 |  |  |  |  |  |  |  |
